Active and inactive are the calls of the source. The calls are words filed in the database; no cut-off is given here.

For experiment [1], the system named is Mus musculus. Briefly: Intraperitoneal dose required for antagonism of d-amphetamine lethality in grouped mice (GAL). It counts as functional. The settings on record: ip. Put shortly: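 Mice housed in groups received drug intraperitoneally and were scored for protection against d-amphetamine-induced lethality. There were 5 to 10 animals per dose group. The ED50 was the dose protecting 50% of mice. 95% confidence limits came from Finney's arc-sine transformation method.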

The test system of experiment [2] is Mus musculus. The experiment can be described thus: Minimum effective dose was measured orally by antagonism of tetrabenazine-induced depression in mice(po); inact means compound is inactive. It is filed as functional, organism-based. The method, boiled down: (§1)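 Mice given tetrabenazine to induce depression; test agent given orally to look for antagonism of that depression. The value is the minimum effective dose. Each test group held 5 to 10 animals. The protocol is the same as in the group's earlier publications.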

For the next experiment, the system named is Rattus norvegicus. The experiment can be described thus: Estimated oral dose depressing motor activity by 50% in rats(po). It counts as functional. Put shortly:
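Rats dosed orally; spontaneous motor activity recorded. The value is the estimated dose that lowers motor activity by 50%. Each test group held 5 to 10 animals. The protocol is the same as in the authors' earlier reports.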

In experiment [3] the test system is Mus musculus. Briefly: Oral dose required for antagonism of d-amphetamine lethality in grouped mice (GAL). It counts as functional. The method, boiled down: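 Drug was given orally to grouped mice challenged with d-amphetamine, and survival (protection from lethality) was recorded. Each test group had 5 to 10 animals. The result is an ED50 with 95% confidence limits, calculated by the arc-sine transformation method of Finney.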

The subject of experiment [4] is Mus musculus. Briefly: Minimum effective dose was measured orally by antagonism of tetrabenazine-induced depression in mice(po). To be noted: read-out: MED. It counts as functional. The method, boiled down: as §1

As for `CN1CCN(C2=Nc3ccccc3Cn3cccc32)CC1`, the ED50 (usually the midpoint of the dose-response relation) in the experiment on Mus musculus [1] was 1 mg/kg. For the same compound, the MED entry with Mus musculus [2] is “inactive”. In the experiment on Rattus norvegicus, the MDD50 is 7 mg/kg.

`CN1CCN(C2=Nc3cc(Cl)ccc3Cn3cccc32)CC1` returned an ED50 with Mus musculus [1] of 4 mg/kg. In the experiment on Mus musculus [2], the MED result is “inactive”. In addition, in the experiment on Rattus norvegicus, the MDD50 was 12 mg/kg.

The compound `c1ccc2c(c1)Cn1cccc1C(N1CCNCC1)=N2` displayed an ED50 with Mus musculus [3] of 4.7 mg/kg. Also, in the experiment with Mus musculus [4], the minimal effective dose was determined as 3.1 mg/kg.

`CN1CCN(C2=Nc3cc(Cl)ccc3Nc3ccccc32)CC1` [CLOZAPINE] yielded an ED50 in the experiment on Mus musculus [1] of 2.2 mg/kg. Moreover, the MED result with Mus musculus [2] was “inactive”. The MDD50 with Rattus norvegicus is 21 mg/kg.

Regarding `CN(C)CCCN1c2ccccc2Sc2ccc(Cl)cc21` [CHLORPROMAZINE], in the experiment with Mus musculus [1], the ED50 is 0.6 mg/kg. Moreover, the MED result with Mus musculus [2] was “inactive”. The MDD50 in the experiment with Rattus norvegicus was 2.4 mg/kg.

Take `CN(C)CCCN1c2ccccc2CCc2ccccc21` [IMIPRAMINE]: the minimal effective dose in the experiment on Mus musculus [4] is 5 mg/kg. In addition, the MDD50 in the experiment on Rattus norvegicus is greater than 50 mg/kg.

The compound `CN1CCN(C2=Nc3ccc(Cl)cc3Cn3cccc32)CC1` yielded a median effective dose (ED50) in the experiment with Mus musculus [1] of 16 mg/kg. Further, in the experiment with Mus musculus [2], the MED entry is “inactive”. Also, the MDD50 with Rattus norvegicus was 50 mg/kg.

The values above are taken from ChEMBL document CHEMBL1121428, “Derivatives of 11-(1-piperazinyl)-5H-pyrrolo[2,1-c][1,4]benzodiazepine as central nervous system agents” (1980).
